The source of these data is the RNAGym collection of RNA variant scans (doi:10.1126/science.aae0568).

First the molecules themselves.
B1: tRNA (parent)
chain: GUUCCGUUGGCGUAAUGGUAACGCGUCUCCCUCCUAAGGAGAAGACUGCGGGUUCGAGUCCCGUACGGAACG

Variants at the floor of the assay were thinned out.

The variants in the data set derive from B1. Nature of the data set: yeast fitness relative to wild type (ratio to wild type); higher = fitter; tRNA-Arg(CCU), competitive growth, 37 C, YPD. In outline: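 Variants of the tRNA-Arg(CCU) gene, chemically synthesised with a 3% per-site mutation rate at 69 sites, were placed at the native genomic locus in Saccharomyces cerevisiae. The pooled strains were competed in YPD at 37°C for 24 hours in six parallel replicates. Gene amplicons from the start population and from each end population were read by 100-nucleotide paired-end sequencing. Darwinian fitness relative to wild type came from changes in genotype frequencies; genotypes needed ≥ 100 starting reads, and estimates < 0.5 were set to 0.5.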
On to C5G C46U C49U, for which the yeast fitness is 0.944.
For C11U C24G G63C G67A, the yeast fitness stood at 0.568.
Next, U7G A21C G44C G58C: not above 0.5; G12A C27G C46A C55U: 0.603.
Next, C46G A57U C66U: 0.608; G6A C11G C34G A42G C62U: 0.609; A14U A40C C66A: not above 0.5.
With C5A G25A, the yeast fitness amounted to 1.03.
To U2C G41A C62U belongs 0.528; to C31A G44A A57C C62A G68C, 0.559; to G38C C49U, 0.67.
Next, U3C C11U A14C A21U A36C G58C: 0.562; G9A C24U G25C C30G G50C G56A C66U: not above 0.5; U35A C60G G67U: not above 0.5.
A14C A20U G25C A43C: the yeast fitness is not above 0.5.
On to C5A G18A C30U G48C G68C, for which the yeast fitness was determined as 0.54.
Next, A37G G63C G68C: not above 0.5; U3G A65G: 1.1.
Regarding G10A A21C C24A A65C G68C, the yeast fitness was not above 0.5.
For U2G C31G A42G A57U, the yeast fitness is not above 0.5.
As to U8C C30G C33G A70U, the yeast fitness stood at 0.571.
To C46G A70G belongs 1.03.
For C27U C46U, the yeast fitness is 0.978.
Next, C27A U64A G68C: not above 0.5; C5A U19C U26G A36C: 0.571.
Next, U2C A36C: 0.543; C11G A15C C34U G48A C55U: 0.759; A21G C31G G63A: 0.774.
As for A42G G58C, the yeast fitness came to 0.906.
In the case of A15U A43U C55G, the yeast fitness is not above 0.5.
For C27G G68A, the yeast fitness was 0.607.
Next, G6A A40G A42G: 0.554.
Next, U3C A20G C29G C55U: not above 0.5.
Consider G25A A40C C66U A70C, for which the yeast fitness is not above 0.5.
Regarding C5A C31U C34U C60G G63A, the yeast fitness is not above 0.5.
Next, U26A C31G A36C G41A C55G: not above 0.5.
U7C G38C C49A A70C: the yeast fitness was not above 0.5.
To G12A C46U U53A belongs not above 0.5; to G10C U13C G18C C27U C33G C55U U64A G68C A70U, 0.593; to C11G A37C C46G G48A C49U, not above 0.5.
To C5G C30G G52A belongs 0.523; to C11A C24U G38C, not above 0.5.
As to U13A G39A A45G U54A, the yeast fitness was not above 0.5.
As for C5G C30G G56A G58C C61G, the yeast fitness was not above 0.5.
For C4U C29A G52C C55A C61A G68U, the yeast fitness is not above 0.5.
Consider G10C A45G A65C A69C, for which the yeast fitness came out at 0.571.
For G9A G52A G56U, the yeast fitness was not above 0.5.
Regarding A20C G38A G51C U64G, the yeast fitness is not above 0.5.
For the variant G12A G23C G25A U59A G63A, the yeast fitness is not above 0.5.
For the variant U3C C34A G44A U54A, the yeast fitness was not above 0.5.
Consider U3C G48A U54A, for which the yeast fitness came to 0.534.
Consider G23C U32C A45U, for which the yeast fitness came to 0.605.
As for C30G C46A, the yeast fitness came out at 0.587.
Next, C5U C27U A37C C60A: 0.546; U3C A20U C24U C30A: 0.656; G51A C66A: 0.555.
Consider C22U C30U U47C U54A, for which the yeast fitness is not above 0.5.
For U16A A20U C24G C33G A65G C66A, the yeast fitness was not above 0.5.
Take C22G C24U C29U C30G G63C: the yeast fitness was not above 0.5.
To G12A A20G U26C C29U C31G C33U A42U belongs not above 0.5; to G10C U32A G38C U64C, not above 0.5.
To G18C C33G A40G G58A U64A belongs 0.59; to C27U C29A C55G A65G, not above 0.5; to C11A A42G U53G, not above 0.5.
Regarding G6A C24U C29G C66U, the yeast fitness is not above 0.5.
With C5U C29G A37C C49U C66A, the yeast fitness was found to be 0.627.
Regarding U8C C11A A43U G48C C60G, the yeast fitness was not above 0.5.
Next, C5U G10A C27G U35G G44A: not above 0.5; G17A C33A A36U G41A G48A: not above 0.5; C55A C62U: 0.685.
To G6C C29U C34U belongs 0.561; to G17A G18A A20C A21G G50A C55G A69U, 0.642.
As for C4U G18A G23C C24G, the yeast fitness was 0.518.
To U16C C31G G41A G52C C60U C62G C66G belongs not above 0.5; to U2C A45G C49G, not above 0.5; to U3C U28A C34U G41C G51A U53A U59C A70U, not above 0.5.
In the case of U13G C30G A40G, the yeast fitness is not above 0.5.
To A21C C24A U54A A70C belongs not above 0.5; to U3A C34U A43G C49A G52A, not above 0.5.
For A37U A57C A69U A70C, the yeast fitness is 0.775.
Take A20G G23C C31U C46G A70U: the yeast fitness came out at 0.57.
To U13C C22U C27U A37C G67A belongs not above 0.5.
To U13G U53C G67C belongs 0.771; to U2C C4U C27U A45C G48A G56C, not above 0.5; to C31A G38C, 0.749.
To U26A A43U G68A belongs not above 0.5.
C4A C5U C22U C31A C34A: the yeast fitness is not above 0.5.
With C24G C31G G68A A70U, the yeast fitness is not above 0.5.
Regarding U3C G6A G18C A45U G68A, the yeast fitness was not above 0.5.
In the case of C5G A14C A37G C62G, the yeast fitness worked out at 0.561.
Consider U3C C5G A15G, for which the yeast fitness was not above 0.5.
To G25C C46G U53G C66A belongs 0.81.
To U28G C34G G44C C61G belongs 0.558; to C30A C31G G38C A57C, not above 0.5.
On to C30G C34A A57U C61G, for which the yeast fitness is not above 0.5.
On to G17A U28A G51A C60G A65G C66G, for which the yeast fitness is not above 0.5.
As to C33U A45C A57U U59C, the yeast fitness is not above 0.5.
A36G G44A C46U: the yeast fitness worked out at 0.992.
In the case of G17C U19C U59A, the yeast fitness was not above 0.5.
On to G6A G9C C11G G48C U59A, for which the yeast fitness was not above 0.5.
As to C5G G6C U54C G56C G58A, the yeast fitness was not above 0.5.
Next, C11G A20G C62A: not above 0.5; U3C C27G C33G G51C C60U C61U: not above 0.5; G25C U59G: 0.678.
To A20G A36U C61U belongs 0.571; to A15C C24U A45G G52A, not above 0.5.
For the variant U13C U28C, the yeast fitness was found to be 0.838.
Next, G10C G68C: 0.697; G38C A40U A42G G51A C60U G68A: not above 0.5; C30U G51C G67A: not above 0.5.
To C11U A36U A37C A42U G63C belongs not above 0.5; to U13A G18C C27U A65G, not above 0.5; to U8C G25A A37G A40G, not above 0.5.
To U2C C31U belongs 0.892.
With C5G A14C C31G, the yeast fitness is not above 0.5.
To G25C C33G G50C U54C belongs not above 0.5; to G38C A40U G48A C66U, 0.556; to G12C U13G C33U C55U G56A, not above 0.5.
Turning to A20U C61U G67U, the yeast fitness was not above 0.5.
Next, C30A A40U G51C C61U: 0.646; C4G G9C C33G C61U A70G: not above 0.5; U3C C55G G68C: not above 0.5.
As for U7C C11G C24U G48A C66U, the yeast fitness is not above 0.5.
For C4U G9A C33G, the yeast fitness was 0.639.
To U16C A42C belongs 0.93; to U2A A15C C30G, not above 0.5; to A36C G50C G63C, 0.652.
Next, C22A C30U: 0.647; C5U A15U U35C A45C: not above 0.5; C11A C30G A45U A57G C60A: not above 0.5.
Regarding G23C C33G C46A, the yeast fitness worked out at 0.53.
For the variant U2A U59C C66G, the yeast fitness came to 0.537.
As for C5G C34U, the yeast fitness was found to be 0.599.
As for C11U C49U, the yeast fitness is 0.976.
Next, C4G A21C G23C A36U A57U C60G G68C: not above 0.5; C5A U13G C34G C62G: not above 0.5; U7C A14G G25A A43G A69C: not above 0.5.
For C11G C31A G38C C55U G58A, the yeast fitness was determined as 0.577.
Next, G12A A42G A69U: 0.688; U7C G51C A57G: not above 0.5; G9U C34U G41A: not above 0.5.
As for G9A G56U G58A, the yeast fitness was 0.563.
For A14G A20G C22G U59C A65U, the yeast fitness is not above 0.5.
Next, G39C U47C: 0.822.
With G23A C33G G63A, the yeast fitness came to 0.594.
As for C11A C31U G56A G58C, the yeast fitness came out at 0.595.
Regarding C5A G12A C24U C29U C30A, the yeast fitness is not above 0.5.
On to C4A G23A U28A A57G, for which the yeast fitness is not above 0.5.
Next, C4G U26A C27U A42C G51A A65U: not above 0.5; G6A A15G C46A: 0.557.
To G10A U54C C61G belongs not above 0.5; to C30U A42G G52C, not above 0.5; to U3C A43U U53A, not above 0.5.
To A37U A45C G52C belongs not above 0.5.
With G12C C33A G51C C62G, the yeast fitness is not above 0.5.
To A43U A45U A57C C66U belongs not above 0.5.
Next, A14G C55U A69U: not above 0.5; C5U C55U G67C: not above 0.5.
Next, G56A A65C: 1.1; G9C A42C: 0.684.
On to G48A C61U, for which the yeast fitness was found to be 1.04.
Next, U59C G67A: 0.835; U32C A42C: 0.866.
Take G9C C29U C34G G48C C62U: the yeast fitness is 0.782.
Next, U3C G41C: 0.824; A21U C62A G67A A69G: not above 0.5; C5U U13A G18C C30G A37U C46U: not above 0.5.
